Assay results: ChEMBL document CHEMBL4364256, “Design, synthesis and biological evaluation of antimicrobial diarylimine and -amine compounds targeting the interaction between the bacterial NusB and NusE proteins” (Eur J Med Chem, 2019)
Values after ≈ are worked out from the molar mass of the structure shown. Active and inactive are the calls of the source.

How the values were obtained:
[1] = system: Staphylococcus aureus; experiment: Antimicrobial activity against Staphylococcus aureus ATCC BAA43 incubated for 20 hrs by microdilution method; assay type: functional
How it was run: (§1)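 MIC determined by microdilution following Clinical & Laboratory Standards Institute (CLSI) guidelines, read in µg/mL, against a panel of hospital- and community-acquired MRSA strains.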

[2] = system: Enterococcus faecium; experiment: Antimicrobial activity against Enterococcus faecium ATCC 19433 incubated for 20 hrs by microdilution method; assay type: functional
How it was run: (§2)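 Broth microdilution MIC testing done following CLSI guidelines.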

[3] = system: Streptococcus pneumoniae; experiment: Antimicrobial activity against Streptococcus pneumoniae ATCC 49619 incubated for 20 hrs by microdilution method; assay type: functional; how it was run: as §2
[4] = system: Acinetobacter baumannii; experiment: Antimicrobial activity against Acinetobacter baumannii ATCC 19606 incubated for 20 hrs by microdilution method; assay type: functional; how it was run: as §2
[5] = system: Pseudomonas aeruginosa; experiment: Antimicrobial activity against Pseudomonas aeruginosa ATCC 27853 incubated for 20 hrs by microdilution method; assay type: functional; how it was run: as §2
[6] = system: Enterococcus casseliflavus; experiment: Antimicrobial activity against Enterococcus casseliflavus ATCC 25788 incubated for 20 hrs by microdilution method; assay type: functional; how it was run: as §2
[7] = system: Staphylococcus epidermidis; experiment: Antimicrobial activity against Staphylococcus epidermidis ATCC 12228 incubated for 20 hrs by microdilution method; assay type: functional; how it was run: as §2
[8] = system: Staphylococcus saprophyticus subsp. saprophyticus; experiment: (§3) Antimicrobial activity against Staphylococcus saprophyticus ATCC 15305 incubated for 20 hrs by microdilution method; assay type: functional; how it was run: as §2
[9] = system: Streptococcus pyogenes; experiment: Antimicrobial activity against Streptococcus pyogenes ATCC 19615 incubated for 20 hrs by microdilution method; assay type: functional; how it was run: as §2
[10] = system: Streptococcus agalactiae; experiment: Antimicrobial activity against Streptococcus agalactiae ATCC 12386 incubated for 20 hrs by microdilution method; assay type: functional; how it was run: as §2
[11] = system: Staphylococcus aureus; experiment: Antimicrobial activity against Staphylococcus aureus ST239 incubated for 20 hrs by microdilution method; assay type: functional; how it was run: as §1
[12] = system: Staphylococcus aureus; experiment: Antimicrobial activity against Staphylococcus aureus ATCC BAA44 incubated for 20 hrs by microdilution method; assay type: functional; how it was run: as §1
[13] = system: Staphylococcus aureus; experiment: Antimicrobial activity against Staphylococcus aureus HA W231 ST45 incubated for 20 hrs by microdilution method; assay type: functional; how it was run: as §1
[14] = system: Staphylococcus aureus; experiment: Antimicrobial activity against CA-methicillin-resistant Staphylococcus aureus W47 ST30 incubated for 20 hrs by microdilution method; assay type: functional; how it was run: as §1
[15] = system: Staphylococcus aureus; experiment: Antimicrobial activity against Staphylococcus aureus ST22 11B086169 incubated for 20 hrs by microdilution method; assay type: functional; how it was run: as §1
[16] = system: Staphylococcus aureus; experiment: Antimicrobial activity against CA-methicillin-resistant Staphylococcus aureus W4 ST338 incubated for 20 hrs by microdilution method; assay type: functional; how it was run: as §1
[17] = system: Staphylococcus aureus; experiment: Antimicrobial activity against Staphylococcus aureus HA W235 ST5 incubated for 20 hrs by microdilution method; assay type: functional; how it was run: as §1
[18] = system: Bacillus subtilis; experiment: Inhibition of N-terminal LgBiT-fused Bacillus subtilis NusB expressed in Escherichia coli BL21(DE3)pLysS interaction with C- terminal SmBiT-fused Bacillus subtilis NusE expressed in Escherichia coli BL21(DE3)pLysS at 100 uM preincubated for 10 mins followed by NusE addition and measured after 10 mins by nano-glo luciferase assay relative to control
How it was run: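 NusB and NusE were mixed 1:1 at 1 µM in PBS, with compound at 100 µM. The read-out was percent inhibition of the NusB-NusE interaction.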

[19] = as §3; assay type: functional, Staphylococcus saprophyticus subsp. saprophyticus; conditions: ATCC 15305, 20 h; how it was run: as §2
[20] = system: Staphylococcus aureus; experiment: Antimicrobial activity against CA-methicillin-resistant Staphylococcus aureus W45 ST59 incubated for 20 hrs by microdilution method; conditions: W45 ST59, 20 h
[21] = system: Staphylococcus aureus; experiment: Antimicrobial activity against CA-methicillin-resistant Staphylococcus aureus W46 ST59 incubated for 20 hrs by microdilution method; conditions: W46 ST59, 20 h
[22] = system: Staphylococcus aureus; experiment: Antimicrobial activity against Staphylococcus aureus USA300/ST8 incubated for 20 hrs by microdilution method; conditions: USA300 ST8, 20 h
[23] = system: Staphylococcus aureus; experiment: Antimicrobial activity against CA-methicillin-resistant Staphylococcus aureus W48 ST217 incubated for 20 hrs by microdilution method; conditions: W48 ST217, 20 h
[24] = system: Staphylococcus aureus; experiment: Bacteriostatic activity against Staphylococcus aureus ATCC 25923 at 1/4 to 1 times MIC preincubated for up to 24 hrs followed by replating on agar plate and measured after overnight incubation by time-kill assay; assay type: functional, organism-based
[25] = system: Staphylococcus aureus; experiment: Bactericidal activity against Staphylococcus aureus ATCC 25923 at 4 times MIC preincubated for up to 24 hrs followed by replating on agar plate and measured after overnight incubation by time-kill; assay type: functional, organism-based
[26] = Cytotoxicity against human A549 cells assessed as reduction in cell viability after 48 to 72 hrs by MTT assay; assay type: cell-based
[27] = Cytotoxicity against human HaCaT cells assessed as reduction in cell viability after 48 to 72 hrs by MTT assay; assay type: cell-based
[28] = Therapeutic index, ratio of CC50 for human A549 cells to 1/2 times MIC for Staphylococcus aureus ATCC 25923; assay type: toxicity; conditions: read-out: TI
[29] = Therapeutic index, ratio of CC50 for human HaCaT cells to 1/2 times MIC for Staphylococcus aureus ATCC 25923; assay type: toxicity; conditions: read-out: TI
[30] = system: Erythrocyte; experiment: Hemolytic activity against human erythrocytes at 0.1 to 10 ug/ml incubated for 45 mins; assay type: ADME, cell-based; conditions: 0.75 h
How it was run: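 Hemolysis was tested on human blood cells with compound at 0.1, 1 and 10 µg/mL, judged against a nonhemolytic cut-off value.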

[31] = Apparent permeability across apical to basolateral side in human Caco2 cells by LC-MS/MS analysis; assay type: ADME, cell-based; conditions: Caco-2
[32] = system: Staphylococcus aureus; experiment: microbe, parasite or virus in culture; conditions: ATCC 25923, 20 h
[33] = system: Staphylococcus aureus; experiment: microbe, parasite or virus in culture; conditions: ATCC 29213, 20 h
[34] = microbe, parasite or virus in culture; conditions: Enterobacter cloacae, ATCC 13047, 20 h
[35] = system: Staphylococcus aureus; experiment: Growth inhibition of Staphylococcus aureus ATCC 25923 at 1/4 times MIC preincubated for 24 hrs followed by replating on agar plate and measured after overnight incubation by time-kill assay; assay type: functional, organism-based
[36] = system: Staphylococcus aureus; experiment: Bacteriostatic activity against Staphylococcus aureus ATCC 25923 at 1 to 4 times MIC preincubated for up to 24 hrs followed by replating on agar plate measured after overnight incubation by time-kill assay; assay type: functional, organism-based
[37] = ATCC 19606 = CIP 70.34 = JCM 6841, 20 h

Row | Compound | MIC ([1]; ATCC BAA43, 20 h) [µg/mL] | inhibition [18] [%] | MIC ([2]; ATCC 19433, 20 h) [µg/mL] | MIC ([3]; ATCC 49619, 20 h) [µg/mL] | MIC [4, 37] [µg/mL] | MIC ([5]; ATCC 27853, 20 h) [µg/mL] | MIC ([6]; ATCC 25788, 20 h) [µg/mL] | MIC ([7]; ATCC 12228, 20 h) [µg/mL] | MIC [19] [µg/mL] | MIC ([9]; ATCC 19615, 20 h) [µg/mL] | MIC ([10]; ATCC 12386, 20 h) [µg/mL] | MIC ([11]; CN79, 20 h) [µg/mL] | MIC ([12]; ATCC BAA44, 20 h) [µg/mL] | MIC ([13]; HA W231 ST45, 20 h) [µg/mL] | MIC ([14]; W47 ST30, 20 h) [µg/mL] | MIC [20] [µg/mL] | MIC [21] [µg/mL] | MIC [32] [µg/mL] | MIC [33] [µg/mL] | MIC [34] [µg/mL] | other results
1 | GENTAMICIN | – | – | – | – | – | – | – | – | – | – | – | – | – | – | – | – | – | – | – | – | MIC [1]: > 256 µg/mL; MIC [2]: 16 µg/mL; MIC [3]: 32 µg/mL; MIC ([4]; ATCC 19606 = CIP 70.34 = JCM 6841): 32 µg/mL; MIC [5]: 2 µg/mL; MIC [6]: 4 µg/mL; MIC [7]: 0.125 µg/mL; MIC [8]: 0.0625 µg/mL; MIC [9]: 8 µg/mL; MIC [10]: 32 µg/mL; MIC ([11]; CN79): > 256 µg/mL; MIC [12]: > 256 µg/mL; MIC [13]: 16 µg/mL; MIC [14]: 0.25 µg/mL; MIC [15]: 0.25 µg/mL; MIC [16]: 0.25 µg/mL; MIC [17]: > 256 µg/mL
2 | O=[N+]([O-])c1ccc(O)c(CNc2ccccc2Cl)c1 | 2 (≈ 7.18 µM) | 31 | 32 (≈ 115 µM) | 8 (≈ 28.7 µM) | 128 (≈ 459 µM) | > 256 | 32 (≈ 115 µM) | 8 (≈ 28.7 µM) | 8 (≈ 28.7 µM) | 16 (≈ 57.4 µM) | 32 (≈ 115 µM) | 8 (≈ 28.7 µM) | 8 (≈ 28.7 µM) | 4 (≈ 14.4 µM) | 4 (≈ 14.4 µM) | 8 (≈ 28.7 µM) | 4 (≈ 14.4 µM) | 2 (≈ 7.18 µM) | 2 (≈ 7.18 µM) | 256 (≈ 919 µM) | MIC [22]: 4 µg/mL (≈ 14.4 µM); MIC ([15]; ST22 11B086169, 20 h): 4 µg/mL (≈ 14.4 µM); MIC ([16]; W4 ST338, 20 h): 4 µg/mL (≈ 14.4 µM); MIC [23]: 4 µg/mL (≈ 14.4 µM); MIC ([17]; HA W235 ST5, 20 h): 4 µg/mL (≈ 14.4 µM); Activity [24]: Active; Activity [25]: Active; CC50 [26]: 22.5 µM; CC50 [27]: 20.1 µM; selectivity ratio [28]: 6; selectivity ratio [29]: 6; Activity [30]: Non-Toxic; Papp A→B [31]: 16.1 ×10⁻⁶ cm/s
3 | O=[N+]([O-])c1ccc(O)c(CNc2cccc(Cl)c2)c1 | 4 (≈ 14.4 µM) | 34.9 | 32 (≈ 115 µM) | 8 (≈ 28.7 µM) | 128 (≈ 459 µM) | > 256 | 32 (≈ 115 µM) | 8 (≈ 28.7 µM) | 16 (≈ 57.4 µM) | 16 (≈ 57.4 µM) | 32 (≈ 115 µM) | 16 (≈ 57.4 µM) | 8 (≈ 28.7 µM) | 8 (≈ 28.7 µM) | 8 (≈ 28.7 µM) | 8 (≈ 28.7 µM) | 8 (≈ 28.7 µM) | 4 (≈ 14.4 µM) | 4 (≈ 14.4 µM) | 256 (≈ 919 µM) | MIC [22]: 8 µg/mL (≈ 28.7 µM); MIC ([15]; ST22 11B086169, 20 h): 4 µg/mL (≈ 14.4 µM); MIC ([16]; W4 ST338, 20 h): 8 µg/mL (≈ 28.7 µM); MIC [23]: 8 µg/mL (≈ 28.7 µM); MIC ([17]; HA W235 ST5, 20 h): 8 µg/mL (≈ 28.7 µM); Activity [30]: Non-Toxic; Papp A→B [31]: 14.9 ×10⁻⁶ cm/s
4 | C#Cc1cccc(/N=C/c2cc([N+](=O)[O-])ccc2O)c1 | – | 85.3 | > 256 | 16 (≈ 60.1 µM) | 64 (≈ 240 µM) | > 256 | – | – | – | – | – | – | – | – | – | – | – | 8 (≈ 30 µM) | 16 (≈ 60.1 µM) | > 256 | growth inhibition (GI) [35]: Active; Activity [36]: Active
